39 molecules from ChEMBL document CHEMBL1145185, “Novel inhibitors of human histone deacetylases: design, synthesis, enzyme inhibition, and cancer cell growth inhibition of SAHA-based non-hydroxamates” (J Med Chem, 2005) can be followed below.

One assay relates to NCI-H460. Description: Inhibition of human lung cancer NCI-H460 cell growth. The class given is functional, cell-based. Summed up:
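Cells seeded at 1500/well, 37 °C; after 24 h exposed to compounds at various concentrations in 10% FBS RPMI-1640, 37 °C, 5% CO₂, 48 h. Stained with 0.5 mg/mL methylene blue, room temperature, 30 min; dye dissolved in 3% aqueous HCl, absorbance at 660 nm. EC₅₀ reported as mean of at least two experiments.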

Assay [1] deals with Histone deacetylase (Homo sapiens) (UniProt Q13547+O15379+Q9UBN7+Q92769+Q9UQL6+Q8WUI4+Q9BY41+Q96DB2+P56524+Q9UKV0+Q969S8). Particulars: at 100 µM.
The target of a further assay is Histone deacetylase. The assay can be described thus: Inhibitory concentration against human histone deacetylase. The class given is protein assay.
Assay [2] can be described thus: Effective Concentration of compound to inhibit the growth of human RXF-631L cells. The class given is functional, cell-based.

Structures are written as SMILES.

On to `CC(C)C(=O)SCCCCCCNC(=O)c1cc2ccccc2[nH]1`, for which, in the assay with NCI-H460, the EC50 was determined as 12 µM.

Take `C#CCN(CC#C)CCCCCC(=O)Nc1ccccc1`: the inhibition in assay [1] was found to be 0%. Further, the IC50 on Histone deacetylase was above 100 µM.

As for `O=CN(O)CCCCCCCC(=O)Nc1ccccc1`, the IC50 against Histone deacetylase turned out to be 2.8 µM.

In the case of `CC(C)C(=O)SCCCCCCC(=O)Nc1cccc(Oc2ccccc2)c1`, the EC50 with NCI-H460 was 25 µM.

As to `SCCCCCCOc1ccccc1`, the IC50 on Histone deacetylase (read-out: IC50) is 11 µM.

`CC(C)C(=O)SCCCCCCC(=O)Nc1nc2ccccc2s1` gave an EC50 in the assay with NCI-H460 of 9.5 µM.

As to `O=C(NCCCCCCS)c1cc2ccccc2[nH]1`, on Histone deacetylase (read-out: IC50), the IC50 was found to be 0.1 µM.

In turn, `NCC(=O)NCCCCCC(=O)Nc1ccccc1` registered an IC50 against Histone deacetylase above 100 µM.

Turning to `CC(C)(C)C(=O)SCCCCCCC(=O)Nc1ccccc1`, the EC50 with NCI-H460 is above 50 µM.

For the molecule `CC(C)(C)C(=O)OCSCCCCCCC(=O)Nc1ccccc1`, the EC50 with NCI-H460 turned out to be 25 µM.

On to `O=C(CCCCCCSC(=O)C1CC1)Nc1ccccc1`, for which the EC50 with NCI-H460 stood at 27 µM.

`CC(C)C(=O)SCCCCCCC(=O)Nc1cnc2ccccc2c1` had an EC50 with NCI-H460 of 8 µM.

In turn, `O=C(CCCCCCS)Nc1nc2ccccc2s1` yielded an IC50 at Histone deacetylase of 0.34 µM.

As for `CC(C)C(=O)SCCCCCCC(=O)Nc1nc(-c2ccccc2)cs1`, the EC50 in assay [2] is 2.4 µM.

`O=C(NCCCCCCS)c1ccc2ccccc2c1`: at Histone deacetylase (read-out: IC50), the IC50 stood at 0.085 µM.

Turning to `CCCC(=O)SCCCCCCC(=O)Nc1ccccc1`, the response in the assay on NCI-H460 was half-maximal at 22 µM (EC50).

For the molecule `CN(C)c1ccc(NC(=O)CCCCCCS)cc1`, at Histone deacetylase (read-out: IC50), the IC50 was found to be 1.2 µM.

`O=C(CCCCCCS)Nc1cccc(-c2ccccc2)c1`: on Histone deacetylase (read-out: IC50), the IC50 was 0.075 µM.

For the molecule `O=C(CCCCCCSSCCCCCCC(=O)Nc1ccccc1)Nc1ccccc1`, in the assay on NCI-H460, the EC50 was above 50 µM.

`O=C(CCCCCCSC(=O)c1ccc([N+](=O)[O-])cc1)Nc1ccccc1` showed an EC50 in the assay on NCI-H460 of 24 µM.

`O=C(CO)NCCCCCC(=O)Nc1ccccc1` registered an IC50 at Histone deacetylase above 100 µM.

Turning to `CN(C)c1ccc(C(=O)NCCCCCCS)cc1`, on Histone deacetylase (read-out: IC50), the IC50 was found to be 0.61 µM.

In the assay on NCI-H460, `CC(C)C(=O)SCCCCCCNC(=O)c1cc2ccccc2o1` yielded an EC50 of 4.1 µM.

Turning to `O=C(CCCCCCS)Nc1nc(-c2ccccc2)cs1`, the IC50 on Histone deacetylase (read-out: IC50) was found to be 0.17 µM.

As to `O=C(CCCCCCS)Nc1ccc(-c2ccccc2)cc1`, the IC50 at Histone deacetylase (read-out: IC50) was 1.1 µM.

Take `CC(=O)SCCCCCCC(=O)Nc1ccccc1`: the EC50 with NCI-H460 was 36 µM. In assay [1], the inhibition was 85%.

Consider `CSCCCCCCC(=O)Nc1ccccc1`, for which, in assay [1], the inhibition turned out to be 11%. On Histone deacetylase, this molecule returned an IC50 above 100 µM.

On Histone deacetylase, `CNC(=O)C(=O)CCCCCCC(=O)Nc1ccccc1` gave an IC50 of 0.34 µM.

For the molecule `O=C(CCCCCCS)Nc1ccc(Oc2ccccc2)cc1`, the IC50 on Histone deacetylase (read-out: IC50) is 0.62 µM.

In the case of `C#CCNCCCCCC(=O)Nc1ccccc1`, in assay [1], the inhibition was 14%. This molecule returned an IC50 against Histone deacetylase above 100 µM.

As for `O=C(CCCCCCS)Nc1cccnc1`, on Histone deacetylase (read-out: IC50), the IC50 was 0.11 µM.

Consider `O=C(CCCCCCS)Nc1cccc(Oc2ccccc2)c1`, for which the IC50 at Histone deacetylase (read-out: IC50) stood at 0.21 µM.

Take `CC(C)C(=O)SCCCCCCC(=O)Nc1cccnc1`: the EC50 in the assay on NCI-H460 is 2.9 µM.

In assay [1], `O=C(CCCCCCS(=O)(=O)NO)Nc1ccccc1` registered an inhibition of 14%. The same molecule gave an IC50 at Histone deacetylase above 100 µM.

As for `CCC(=O)SCCCCCCC(=O)Nc1ccccc1`, in the assay with NCI-H460, a half-maximal effect (EC50) was put at 28 µM.

`O=C(CCCCCCSC(=O)C1CCCC1)Nc1ccccc1`: the EC50 with NCI-H460 came out at 21 µM.

`CC(C)C(=O)SCCCCCCC(=O)Nc1cccc(-c2ccccc2)c1` came in with an EC50 in the assay with NCI-H460 of 2.8 µM.

`CC(C)C(=O)SCCCCCCNC(=O)c1ccc2ccccc2c1`: in the assay with NCI-H460, a half-maximal response (EC50) required 12 µM.

Take `O=C(NCCCCCCS)c1ccccc1`: at Histone deacetylase (read-out: IC50), the IC50 amounted to 0.36 µM.

As usually defined, the EC50 is the midpoint of the concentration-response curve. Read a low EC50 as higher potency in that assay. In general, inhibition refers to the change of the read-out against control, counted positive when it falls. A lower inhibition goes with a response near the control. In general, IC50 refers to the concentration needed to halve the response being measured.
